In ChEMBL document CHEMBL1137684, “Examination of growth inhibitory properties of synthetic chalcones for which antibacterial activity was predicted” (2009):
Values after ≈ are worked out from the molar mass of the structure shown. Active and inactive are the calls of the source. No rule for the calls is given here.

Columns and labels:
Escherichia coli = assay: Antibacterial activity against Escherichia coli WF+; format: functional, organism-based
Staphylococcus aureus [1] = assay: Antibacterial activity against Staphylococcus aureus Rosenbach 209 after 48 hrs by agar well diffusion method; format: functional
Outline: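 Agar-well diffusion on meat-peptone agar. Read-out was the diameter of the inhibition zone, with ≥15 mm taken as active. Pure solvent served as the control.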

Staphylococcus aureus [2] = assay: Antibacterial activity against Staphylococcus aureus Rosenbach 209 after 24 hrs by serial dilution method; format: functional; conditions: Rosenbach 209, 24 h
Outline: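 Serial dilution of each chalcone in meat-peptone broth in tubes. Each tube was inoculated with bacterial suspension at 10⁵ cells/ml and incubated at 37 °C for 24 h. MIC was the lowest dilution with no visible growth compared with inoculated drug-free broth.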

Row | SMILES | Activity (Escherichia coli) | diameter of the inhibition zone (DIZ) (Staphylococcus aureus [1]) [mm] | MIC (Staphylococcus aureus [2]) [µg/mL]
1 | CN(C)c1ccc(/C=C/C(=O)c2ccc(Cl)cc2)cc1 | inactive | 0 | 500 (≈ 1750 µM)
2 | COc1ccc(/C=C/C(=O)c2ccccc2)cc1 [4-METHOXY CHALCONE] | inactive | 0 | 500 (≈ 2100 µM)
3 | COc1cc(/C=C/C(=O)/C=C/c2cc(OC)c(OC)c(OC)c2)cc(OC)c1OC | inactive | 0 | 250 (≈ 603 µM)
4 | N#Cc1ccc(/C=C/C(=O)c2ccc(Cl)cc2)cc1 | inactive | 21 | 250 (≈ 934 µM)
5 | COc1cc(C(=O)/C=C/c2ccc([N+](=O)[O-])cc2)cc(OC)c1OC | inactive | 0 | 62.5 (≈ 182 µM)
6 | O=C(/C=C/c1cccc(O)c1)c1ccccc1 [3-HYDROXY CHALCONE] | inactive | 20 | 250 (≈ 1110 µM)
7 | O=C(/C=C/C=C/c1ccccc1)c1ccc(Cl)cc1 | inactive | 0 | 500 (≈ 1860 µM)
8 | COc1cccc(/C=C/C(=O)c2ccccc2)c1O | inactive | 19 | 125 (≈ 492 µM)
9 | COc1cc(C(=O)/C=C/c2ccc(C#N)cc2)cc(OC)c1OC | inactive | 0 | 62.5 (≈ 193 µM)
10 | COc1cc(C(=O)/C=C/c2ccc(O)cc2)cc(OC)c1OC | inactive | 0 | 500 (≈ 1590 µM)
11 | COc1cc(/C=C/C(=O)c2ccccc2)ccc1O | inactive | 0 | 500 (≈ 1970 µM)
12 | COc1cc(C(=O)/C=C/c2ccc(Cl)cc2)cc(OC)c1OC | inactive | 0 | 62.5 (≈ 188 µM)
13 | O=C(/C=C/c1ccc(O)c(O)c1)c1ccccc1 | inactive | 21 | 125 (≈ 520 µM)
14 | Cc1ccc(/C=C/C(=O)c2ccccc2)cc1 | inactive | 0 | 500 (≈ 2250 µM)
15 | N#Cc1ccc(/C=C/C(=O)c2ccccc2)cc1 | inactive | 16 | 500 (≈ 2140 µM)
16 | CC(=O)Nc1ccc(/C=C/C(=O)c2ccccc2)cc1 | inactive | 0 | 500 (≈ 1880 µM)
17 | O=C(/C=C/c1cccc(O)c1)c1ccc(Cl)cc1 | inactive | 25 | 125 (≈ 483 µM)
18 | O=C(/C=C/c1ccc(Cl)cc1)c1ccccc1 [4-CHLORO CHALCONE] | inactive | 0 | 500 (≈ 2060 µM)
19 | O=C(/C=C/c1ccccc1)c1ccc(Cl)cc1 | inactive | 0 | 500 (≈ 2060 µM)
20 | O=C(/C=C/C=C/c1ccccc1)/C=C/C=C/c1ccccc1 | inactive | 0 | 500 (≈ 1750 µM)
21 | COc1ccc(/C=C/C(=O)c2cc(OC)c(OC)c(OC)c2)cc1O | inactive | 0 | 500 (≈ 1450 µM)
22 | O=C(/C=C/c1ccc(O)cc1)c1ccc(Cl)cc1 | inactive | 31 | 125 (≈ 483 µM)
23 | COc1cc(C(=O)/C=C/C=C/c2ccccc2)cc(OC)c1OC | inactive | 19 | 500 (≈ 1540 µM)
24 | COc1cc(C(=O)/C=C/c2ccccc2)cc(OC)c1OC | inactive | 0 | 250 (≈ 838 µM)
25 | O=C(/C=C/c1ccccc1)c1ccccc1 [CHALCONE] | inactive | 29 | 125 (≈ 600 µM)
26 | O=C(/C=C/c1ccc([N+](=O)[O-])cc1)c1ccc(Cl)cc1 | inactive | 17 | 250 (≈ 869 µM)

Row | SMILES | Activity (Escherichia coli) | diameter of the inhibition zone (DIZ) (Staphylococcus aureus [1]) [mm] | MIC (Staphylococcus aureus [2]) [µg/mL]
27 | O=C(/C=C/c1ccccc1O)c1ccc(Cl)cc1 | inactive | 20 | 125 (≈ 483 µM)
28 | COc1cc(C(=O)/C=C/c2ccccc2O)cc(OC)c1OC | inactive | 0 | 500 (≈ 1590 µM)
29 | Cc1ccc(/C=C/C(=O)c2ccc(Cl)cc2)cc1 | inactive | 0 | 500 (≈ 1950 µM)
30 | COc1ccc(/C=C/C(=O)c2ccccc2)cc1O | inactive | 0 | 250 (≈ 983 µM)
31 | O=C(/C=C/c1ccc([N+](=O)[O-])cc1)c1ccccc1 | inactive | 17 | 250 (≈ 987 µM)
32 | O=C(/C=C/c1cc([N+](=O)[O-])ccc1O)c1ccc(Cl)cc1 | inactive | 0 | 500 (≈ 1650 µM)
33 | COc1ccc(/C=C/C(=O)c2ccc(Cl)cc2)cc1O | inactive | 0 | 62.5 (≈ 216 µM)
34 | O=C(/C=C/c1ccc(O)cc1)c1ccccc1 [4-HYDROXYCHALCONE] | inactive | 19 | 125 (≈ 557 µM)
35 | O=C(/C=C/C=C/c1ccccc1)c1ccccc1 | inactive | 0 | 500 (≈ 2130 µM)
36 | O=C(/C=C/c1ccc(O)c(O)c1)c1ccc(Cl)cc1 | inactive | 19 | 125 (≈ 455 µM)
37 | CN(C)c1ccc(/C=C/C(=O)c2ccccc2)cc1 | inactive | 0 | 500 (≈ 1990 µM)
38 | O=C(/C=C/c1ccc(Cl)cc1)/C=C/c1ccc(Cl)cc1 | inactive | 0 | 250 (≈ 825 µM)
39 | COc1cccc(/C=C/C(=O)c2ccc(Cl)cc2)c1O | inactive | 0 | 250 (≈ 866 µM)
40 | COc1ccc(/C=C/C(=O)c2cc(OC)c(OC)c(OC)c2)cc1 | inactive | 0 | 500 (≈ 1520 µM)
41 | CC(=O)Nc1ccc(/C=C/C(=O)c2ccc(Cl)cc2)cc1 | inactive | 0 | 500 (≈ 1670 µM)
42 | O=C(/C=C/c1ccccc1O)c1ccccc1 | inactive | 22 | 62.5 (≈ 279 µM)
43 | COc1cc(C(=O)/C=C/c2cccc(O)c2)cc(OC)c1OC | inactive | 0 | 500 (≈ 1590 µM)
44 | COc1cc(/C=C/C(=O)c2ccc(Cl)cc2)cc(OC)c1O | inactive | 19 | 500 (≈ 1570 µM)
45 | COc1cc(C(=O)/C=C/c2ccc(NC(C)=O)cc2)cc(OC)c1OC | inactive | 0 | 500 (≈ 1410 µM)
46 | COc1cc(C(=O)/C=C/c2ccc(N(C)C)cc2)cc(OC)c1OC | inactive | 0 | 500 (≈ 1460 µM)
47 | COc1ccc(/C=C/C(=O)c2ccc(Cl)cc2)cc1 | inactive | 0 | 500 (≈ 1830 µM)
48 | COc1cc(C(=O)/C=C/c2ccc(C)cc2)cc(OC)c1OC | inactive | 0 | 500 (≈ 1600 µM)
49 | O=C(/C=C/c1ccc(Cl)cc1)c1ccc(Cl)cc1 [4',4-DICHLOROCHALCONE] | inactive | 0 | 500 (≈ 1800 µM)
50 | COc1cc(/C=C/C(=O)c2cc(OC)c(OC)c(OC)c2)ccc1O | inactive | 0 | 500 (≈ 1450 µM)
51 | COc1cc(/C=C/C(=O)c2ccc(Cl)cc2)ccc1O | inactive | 21 | 250 (≈ 866 µM)
